Test results: ChEMBL document CHEMBL4732131, “Design, synthesis and evaluation of novel thienopyrimidine-based agents bearing diaryl urea functionality as potential inhibitors of angiogenesis” (Eur J Med Chem, 2021)
Active and inactive are the calls of the source. The calls are words filed in the database; no cut-off is given here.

Columns and labels:
[1] = system: T47D; test: Antiproliferative activity against human T47D cells incubated for 48 hrs by MTT assay; assay type: functional, cell-based
Procedure, shortened: (§1)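 8000 cells per well in complete medium, settled overnight at 37 °C under 5% CO2. Compounds were added from DMSO over a range of concentrations and incubated 48 h at 37 °C. MTT (5% solution) was added for 4 h and absorbance read at 570 nm. IC50 was taken from survival-versus-concentration curves. Negative control was 0.1% DMSO.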

[2] = system: PC-3; test: Antiproliferative activity against human PC-3 cells incubated for 48 hrs by MTT assay; assay type: functional, cell-based; details: PC-3, 48 h; procedure, shortened: as §1
[3] = system: HepG2; test: Antiproliferative activity against human HepG2 cells incubated for 48 hrs by MTT assay; assay type: functional, cell-based; details: HepG2, 48 h; procedure, shortened: as §1
[4] = system: HUVEC; test: Antiproliferative activity against HUVEC incubated for 48 hrs by MTT assay; assay type: functional, cell-based; details: Homo sapiens; procedure, shortened: as §1
[5] = system: HUVEC; test: Induction of cell cycle arrest in HUVEC assessed as number of cells at S phase at IC50 after 48 hrs by flow cytometry (reference value: 41.49%); assay type: functional, Homo sapiens
Procedure, shortened: (§2)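 Cells were PI-stained and analysed by flow cytometry, with the phase fractions (subG1, G1, S, G2/M) taken from DNA content.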

[6] = system: PC-3; test: Induction of apoptosis in human PC-3 cells assessed as necrotic cells at IC50 measured after 48 hrs by Annexin V-FITC/propidium iodide staining based flow cytometry (reference value: 7.74%); assay type: functional
[7] = system: Chorioallantoic membrane; test: Vascular disruptive effect in chicken fertilized egg chorioallantoic membrane assessed as reduced length of blood vessels by CAM assay; assay type: functional, tissue-based; details: Gallus gallus
[8] = system: Chorioallantoic membrane; test: Vascular disruptive effect in chicken fertilized egg chorioallantoic membrane assessed as decrease in number of capillary blood vessels by CAM assay relative to control; assay type: functional, tissue-based; set-up: concentration or dose not given beside the values; details: Gallus gallus, dose or concentration not given here
[9] = system: PC-3; test: Induction of cell cycle arrest in human PC-3 cells assessed as number of cells at S phase at IC50 after 48 hrs by flow cytometry (reference value: 44.12%); assay type: functional
[10] = system: HUVEC; test: Induction of cell cycle arrest in HUVEC assessed as number of cells at G2 phase at IC50 after 48 hrs by flow cytometry (reference value: 6.25%); assay type: functional, Homo sapiens; procedure, shortened: as §2
[11] = system: HUVEC; test: Induction of apoptosis in HUVEC assessed as viable cells at IC50 measured after 48 hrs by Annexin V-FITC/propidium iodide staining based flow cytometry (reference value: 87.4%); assay type: functional, Homo sapiens
[12] = system: PC-3; test: Down-regulation of VEGFR2 phosphorylation in human PC-3 cells by Western blot analysis; assay type: functional, cell-based; details: time 24-72 hrs, TDE = time-dependent effect
[13] = system: PC-3; test: Induction of apoptosis in human PC-3 cells assessed as early apoptotic cells at IC50 measured after 48 hrs by Annexin V-FITC/propidium iodide staining based flow cytometry (reference value: 4.7%); assay type: functional
[14] = Cytotoxicity against human Hu02 cells incubated for 48 hrs by MTT assay; assay type: cell-based; details: Hu02, 48 h; procedure, shortened: as §1
[15] = system: HUVEC; test: Induction of apoptosis in HUVEC assessed as early apoptotic cells at IC50 measured after 48 hrs by Annexin V-FITC/propidium iodide staining based flow cytometry (reference value: 4.51%); assay type: functional, Homo sapiens
[16] = system: HUVEC; test: Induction of apoptosis in HUVEC assessed as necrotic cells at IC50 measured after 48 hrs by Annexin V-FITC/propidium iodide staining based flow cytometry (reference value: 0.891%); assay type: functional, Homo sapiens
[17] = system: PC-3; test: Induction of apoptosis in human PC-3 cells assessed as late apoptotic cells at IC50 measured after 48 hrs by Annexin V-FITC/propidium iodide staining based flow cytometry (reference value: 5.16%); assay type: functional
[18] = system: PC-3; test: Down-regulation of VEGFR2 phosphorylation in human PC-3 cells at 48 hrs by Western blot analysis; assay type: functional, cell-based; details: dose 2.4-5.4 µM
Procedure, shortened: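 PC3 cells treated for 48 h at 2.4, 3.6 and 5.4 µM. Lysates run on 12% SDS-PAGE and transferred to nitrocellulose. Membranes probed overnight at 4 °C (12 h) for VEGFR-2 and p-VEGFR-2, with beta-actin as loading control. Detection by ECL.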

[19] = system: PC-3; test: Induction of apoptosis in human PC-3 cells assessed as viable cells at IC50 measured after 48 hrs by Annexin V-FITC/propidium iodide staining based flow cytometry (reference value: 81.4%); assay type: functional
[20] = system: PC-3; test: Induction of cell cycle arrest in human PC-3 cells assessed as number of cells at G2 phase at IC50 after 48 hrs by flow cytometry (reference value: 15.97%); assay type: functional
[21] = system: PC-3; test: Induction of cell cycle arrest in human PC3 cells assessed as accumulation at G1 phase at IC50 after 48 hrs by flow cytometry (reference value: 44.11%); assay type: functional
[22] = system: HUVEC; test: Induction of apoptosis in HUVEC assessed as late apoptotic cells at IC50 measured after 48 hrs by Annexin V-FITC/propidium iodide staining based flow cytometry (reference value: 7.23%); assay type: functional, Homo sapiens
[23] = system: PC-3; test: Induction of cell cycle arrest in human PC-3 cells assessed as number of cells at SubG1 phase at IC50 after 48 hrs by flow cytometry; assay type: functional
[24] = system: HUVEC; test: Induction of cell cycle arrest in HUVEC assessed as number of cells at G1 phase at IC50 after 48 hrs by flow cytometry (reference value: 40.93%); assay type: functional, Homo sapiens; procedure, shortened: as §2

| Structure (SMILES) | IC50 [1] | IC50 [2] | IC50 [3] | IC50 [4] | inhibition [8] | other results |
| --- | --- | --- | --- | --- | --- | --- |
| O=C(Nc1cccc(Cl)c1)Nc1nnc(Sc2ncnc3scc(-c4ccncc4)c23)s1 | 43.9 µM | 8 µM | 22.9 µM | 21 µM | – | – |
| O=C(Nc1ccc(Cl)c(Cl)c1)Nc1nnc(Sc2ncnc3scc(-c4ccncc4)c23)s1 | 14.6 µM | 3.6 µM | 61.9 µM | 7.8 µM | 65% | Activity [5]: 49.8%; Activity [6]: 12.6%; inhibition ([7]; dose or concentration not given here): 46%; Activity [9]: 40.58%; Activity [10]: 5.53%; Activity [11]: 55.2%; inhibition [12]: Tde; Activity [13]: 7.17%; IC50 [14]: 34.3 µM; Activity [15]: 4.65%; Activity [16]: 21%; Activity [17]: 37%; inhibition [18]: Dose-dependent effect; Activity [19]: 43.2%; Activity [20]: 12.85%; Activity [21]: 45.2%; Activity [22]: 17%; Activity [23]: 4.38%; Activity [24]: 48.3% |
| Cc1ccc(NC(=O)Nc2nnc(Sc3ncnc4scc(-c5ccncc5)c34)s2)cc1Cl | 34.8 µM | 4.7 µM | 16 µM | 23.2 µM | – | – |
| O=C(Nc1ccc(Cl)c(C(F)(F)F)c1)Nc1nnc(Sc2ncnc3scc(-c4ccncc4)c23)s1 | 28 µM | 12.1 µM | 45.3 µM | 18.4 µM | – | – |
| COc1cccc(NC(=O)Nc2nnc(Sc3ncnc4scc(-c5ccncc5)c34)s2)c1 | 56.9 µM | 6.8 µM | 28.4 µM | 67.7 µM | – | – |
| O=C(Nc1cccc(C(F)(F)F)c1)Nc1nnc(Sc2ncnc3scc(-c4ccncc4)c23)s1 | 45.1 µM | 11.5 µM | 15.3 µM | 22.4 µM | – | – |
| CNC(=O)c1cc(Oc2ccc(NC(=O)Nc3ccc(Cl)c(C(F)(F)F)c3)cc2)ccn1 [SORAFENIB] | 6.4 µM | 15.5 µM | 29.6 µM | 2.8 µM | – | Activity [5]: 27.1%; Activity [6]: 23.6%; Activity [9]: 22.32%; Activity [11]: 59.9%; Activity [13]: 1.92%; IC50 [14]: 40 µM; Activity [16]: 16.4%; Activity [19]: 57.9%; Activity [21]: 66.19%; Activity [22]: 23.8%; Activity [24]: 58.69% |

Continued, in another order:

| IC50 [1] | IC50 [2] | IC50 [3] | Structure (SMILES) | IC50 [4] | inhibition [8] | other results |
| --- | --- | --- | --- | --- | --- | --- |
| > 100 µM | 9.9 µM | 14.6 µM | COc1ccc(NC(=O)Nc2nnc(Sc3ncnc4scc(-c5ccncc5)c34)s2)cc1 | 16.9 µM | – | – |
| 16.7 µM | 6.6 µM | 64.1 µM | O=C(Nc1cccc(F)c1)Nc1nnc(Sc2ncnc3scc(-c4ccncc4)c23)s1 | 13.7 µM | 35% | inhibition [7]: inactive |
| 17.8 µM | 2.1 µM | 52 µM | Cc1ccc(NC(=O)Nc2nnc(Sc3ncnc4scc(-c5ccncc5)c34)s2)cc1 | 19.3 µM | – | – |
| 23.3 µM | 5.7 µM | 19.4 µM | O=C(Nc1ccccc1)Nc1nnc(Sc2ncnc3scc(-c4ccncc4)c23)s1 | 19.3 µM | – | – |
| 18.9 µM | 0.97 µM | 31.7 µM | O=C(Nc1ccc(F)cc1)Nc1nnc(Sc2ncnc3scc(-c4ccncc4)c23)s1 | 28.3 µM | 27% | Activity [6]: 32.2%; inhibition [7]: inactive; Activity [9]: 29.76%; Activity [13]: 1.47%; Activity [17]: 23%; Activity [19]: 43.3%; Activity [21]: 55.92%; Activity [23]: 9.73% |
| 27.2 µM | 5.2 µM | 20.7 µM | Cc1cccc(NC(=O)Nc2nnc(Sc3ncnc4scc(-c5ccncc5)c34)s2)c1 | 12.2 µM | 29% | inhibition [7]: inactive |
| 23.3 µM | 7.7 µM | 28.9 µM | O=C(Nc1ccc(Cl)cc1)Nc1nnc(Sc2ncnc3scc(-c4ccncc4)c23)s1 | 11.6 µM | 21% | inhibition [7]: inactive |
